Data: ChEMBL document CHEMBL2385072, “Development of oleanane-type triterpenes as a new class of HCV entry inhibitors” (J Med Chem, 2013)
Active and inactive are the calls of the source. No cut-off for these calls is given here.

Assays:
[1] = system: HepG2; assay: Cytotoxicity against human HepG2 cells at 50 uM after 48 hrs by Alamar Blue assay; type: cell-based; conditions: hepg2, 48 h
Summary of the method: (§1)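 alamarBlue viability assay in HepG2, HeLa and 293T cells, compound up to 50 μM.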

[2] = Hemolytic activity against rabbit RBC after 60 mins by spectrophotometry; type: ADME, cell-based, Oryctolagus cuniculus, Erythrocyte
Summary of the method: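 2% rabbit erythrocytes in 130 mM NaCl, 20 mM Tris-HCl pH 7.4 incubated with serially diluted compounds for 60 min at 37 °C. Hemolysis read as absorbance at 540 nm.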

[3] = system: HeLa; assay: Cytotoxicity against human HeLa cells at 50 uM after 48 hrs by Alamar Blue assay; type: cell-based; summary of the method: as §1
[4] = molecular target: T1, CD81 antigen (Homo sapiens, UniProt P60033); assay: Binding affinity to CD81 (unknown origin)
T1 sequence (P60033 whole entry): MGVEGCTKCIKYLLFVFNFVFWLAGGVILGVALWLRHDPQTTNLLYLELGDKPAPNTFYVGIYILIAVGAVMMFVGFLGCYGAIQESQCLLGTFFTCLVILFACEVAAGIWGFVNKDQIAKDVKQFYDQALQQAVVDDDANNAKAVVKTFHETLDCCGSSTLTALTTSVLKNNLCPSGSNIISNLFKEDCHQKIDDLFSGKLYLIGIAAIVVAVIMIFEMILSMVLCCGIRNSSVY
Summary of the method: (§2)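 BIAcore: E2 immobilized on a streptavidin sensor via SA–biotin and exposed to CD81 at 40.9–654.5 nM to fit K_D. CD81 was also tested together with compound.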

[5] = system: HEK-293T; assay: Cytotoxicity against human 293T cells at 50 uM after 48 hrs by Alamar Blue assay; type: cell-based; summary of the method: as §1
[6] = system: Vesicular stomatitis virus; assay: Antiviral activity against pseudo VSV infected in human 293T cells assessed as inhibition of vesicular stromatis G protein pseudo particles entry at 1 uM after 72 hrs by luciferase reporter gene assay; type: functional; conditions: HEK-293T
[7] = system: Hepatitis C virus; assay: Ratio of echinocystic acid IC50 to compound IC50 for pseudo HCV infected in human 293T cells assessed as inhibition of HCV pseudo particles entry after 72 hrs by luciferase reporter gene assay; type: functional, Hepacivirus hominis
Summary of the method: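 HCVpp luciferase entry assay in Huh-7 cells, 72 h at 37 °C. Six-point curves at tenfold steps, 1 nM–100 μM or 0.5 nM–50 μM. Each concentration in triplicate, mean and SD.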

[8] = system: Hepatitis C virus; assay: Antiviral activity against pseudo HCV infected in human 293T cells assessed as inhibition of HCV pseudo particles entry at 5 uM after 72 hrs by luciferase reporter gene assay; type: functional, Hepacivirus hominis; conditions: HEK-293T
[9] = system: Hepatitis C virus; assay: Antiviral activity against pseudo HCV infected in human 293T cells assessed as inhibition of HCV pseudo particles entry after 72 hrs by luciferase reporter gene assay; type: functional, organism-based, Hepacivirus hominis
Summary of the method: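 HCVpp (HCV E1/E2 on Env/Vpr-deficient HIV luciferase vector, made in 293T by cotransfection, harvested 72 h) added to 5×10^3 Huh-7 cells/well with compound at final 1 or 5 μM in 1% DMSO; 72 h, 37 °C; luciferase read. Inhibition = 100 − % of DMSO control after uninfected-well background subtraction; VSVpp run in parallel; duplicate, ≥3 experiments.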

[10] = system: Hepatitis C virus; assay: Antiviral activity against pseudo HCV infected in human 293T cells assessed as inhibition of HCV pseudo particles entry at 1 uM after 72 hrs by luciferase reporter gene assay; type: functional, Hepacivirus hominis; conditions: HEK-293T
[11] = system: Vesicular stomatitis virus; assay: Antiviral activity against pseudo VSV infected in human 293T cells assessed as inhibition of vesicular stromatis G protein pseudo particles entry at 5 uM after 72 hrs by luciferase reporter gene assay; type: functional; conditions: HEK-293T
[12] = system: Hepatitis C virus; assay: Antiviral activity against pseudo HCV infected in human 293T cells assessed as inhibition of HCV pseudo particles entry at 10 uM after 72 hrs by luciferase reporter gene assay; type: functional, Hepacivirus hominis; conditions: HEK-293T
[13] = system: Hepatitis C virus; assay: Antiviral activity against pseudo HCV infected in human Huh7 cells assessed as inhibition of HCV pseudo particles entry at 10 uM after 72 hrs; type: functional, organism-based; conditions: Hepacivirus hominis, Huh-7
Summary of the method: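 Co-treatment: Huh7 cells infected with HCVpp (or VSVpp) with 10 μM compound present throughout, 72 h at 37 °C. Normalized to 0.5% DMSO (final). CD81 antibody (5 nM) was the positive control and an unrelated compound the negative control. Luciferase read-out.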

[14] = Inhibition of HCV envelope protein E2 protein interaction with CD81 receptor (unknown origin) by BIAcore assay; parameters: species or system Hepacivirus hominis; summary of the method: as §2
[15] = system: Hepatitis C virus; assay: Antiviral activity against pseudo HCV infected in human Huh7 cells assessed as inhibition of HCV pseudo particles entry at 10 uM incubated for 3 hrs prior to virus addition measured after 72 hrs; type: functional, organism-based; conditions: Hepacivirus hominis, Huh-7
Summary of the method: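 Pretreatment: Huh7 cells exposed to 10 μM compound for 3 h at 37 °C, washed, then infected with HCVpp for 72 h at 37 °C. Normalized to 0.5% DMSO. CD81 antibody 5 nM as control.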

[16] = system: Hepatitis C virus; assay: Antiviral activity against pseudo HCV infected in human Huh7 cells at 10 uM after 72 hrs; type: functional, organism-based; conditions: Hepacivirus hominis, Huh-7
Summary of the method: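 Post-entry: Huh7 cells infected with HCVpp at 37 °C for 6 h, washed, then treated with 10 μM compound at 37 °C for 72 h. Normalized to 0.5% DMSO. CD81 antibody 5 nM as control.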

[17] = system: Hepatitis C virus; assay: Antiviral activity against pseudo HCV infected in human Huh7 cells assessed as inhibition of HCV pseudo particles entry at 10 uM incubated for 3 hrs prior to compound addition measured after 72 hrs; type: functional, organism-based; conditions: Hepacivirus hominis, Huh-7
Summary of the method: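 Post-binding/pre-entry: Huh7 cells incubated with HCVpp at 4 °C for 3 h, washed, then treated with 10 μM compound at 37 °C for 72 h. Normalized to 0.5% DMSO. CD81 antibody 5 nM as control.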

[18] = system: Hepacivirus hominis; assay: Binding affinity to HCV envelope protein E2 protein by SPR method
Summary of the method: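 E2 loaded on streptavidin-coated biosensors and exposed to compound at 3.125–100 μM to obtain binding curves and K_D. Competition was also tested as E2 binding to a biotin-labelled compound chip in the presence of free compound at varied doses.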

[19] = system: Hepatitis C virus; assay: Antiviral activity against pseudo HCV infected in human Huh7 cells assessed as inhibition of HCV pseudo particles entry at 10 uM incubated for 3 hrs; type: functional, organism-based; conditions: Hepacivirus hominis, Huh-7
Summary of the method: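 Prebinding: Huh7 cells exposed to HCVpp plus 10 μM compound at 4 °C for 3 h, washed free of virus and compound, then cultured 72 h at 37 °C. Normalized to 0.5% DMSO. CD81 antibody 5 nM as control.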

[20] = system: Hepacivirus hominis; assay: Binding affinity to HCV envelope protein E2 protein by pull down assay
Summary of the method: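 Biotin-labelled probe incubated with lysate of HCVpp-packaging cells and captured on streptavidin agarose. Free biotin and unlabelled compound served as parallel probes. For competition, excess free compound was added to the lysate. Bound E2 was detected.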

With CC1(C)CC[C@]2(C(=O)O)[C@H](O)C[C@]3(C)C(=CC[C@@H]4[C@@]5(C)CC[C@H](O)C(C)(C)[C@@H]5CC[C@]43C)[C@@H]2C1 [ECHINOCYSTIC ACID] the Activity [1] was “Non-toxic”, the HC50 at 1 h ([2]; rabbit red blood cells, read-out: CC50) was 15 µM and the Activity [3] was “Non-toxic”. For the same compound, the Kd [4] was 21 nM and the Activity [5] was “Non-toxic”.

With CC(=O)OC[C@H]1O[C@@H](O[C@H]2[C@H](OC(C)=O)[C@@H](OC(C)=O)[C@H](OC(=O)[C@]34CCC(C)(C)C[C@H]3C3=CC[C@@H]5[C@@]6(C)CC[C@H](O)C(C)(C)[C@@H]6CC[C@@]5(C)[C@]3(C)C[C@H]4O)O[C@@H]2COC(C)=O)[C@H](OC(C)=O)[C@@H](OC(C)=O)[C@H]1OC(C)=O the inhibition at 1 µM [6] was 11.2%, the Activity [1] was “Non-toxic” and the “Ratio IC50” value [7] was 5. For the same compound, the inhibition at 5 µM [8] was 88.6%, the IC50 [9] was 300 nM and the inhibition at 1 µM [10] was 80.4%. The inhibition at 5 µM [11] was 14.9%, the Activity [3] was “Non-toxic” and the Activity [5] was “Non-toxic”.

For CC1(C)CC[C@]2(C(=O)O)CC[C@]3(C)C(=CC[C@@H]4[C@@]5(C)CC[C@H](O)C(C)(C)[C@@H]5CC[C@]43C)[C@@H]2C1 [OLEANOLIC_ACID], the inhibition at 10 µM [12] was 65%, the IC50 [9] was 10000 nM and the Activity ([2]; erythrocyte, 1 h) was “Toxic”.

In the case of CC1(C)CC[C@]2(C(=O)NCc3cn(CCCn4cc(CNC(=O)[C@]56CCC(C)(C)C[C@H]5C5=CC[C@@H]7[C@@]8(C)CC[C@H](O)C(C)(C)[C@@H]8CC[C@@]7(C)[C@]5(C)C[C@H]6O)nn4)nn3)[C@H](O)C[C@]3(C)C(=CC[C@@H]4[C@@]5(C)CC[C@H](O)C(C)(C)[C@@H]5CC[C@]43C)[C@@H]2C1, the inhibition at 1 µM [6] is reported as 16.5%, the Activity [1] is reported as “Non-toxic” and the “Ratio IC50” value [7] is reported as 200. For the same compound, the inhibition at 5 µM [8] was 89%, the IC50 [9] was 10 nM and the inhibition at 1 µM [10] was 86.3%. The inhibition at 5 µM [11] was 11.9%, the Activity [3] was “Non-toxic” and the Activity [5] was “Non-toxic”.

With CC1(C)CC[C@]2(C(=O)O)[C@H](O)C[C@]3(C)C(=CC[C@@H]4[C@@]5(C)CC[C@H](O)C(C)(C)[C@@H]5CC[C@]43C)[C@H]2C1 [ECHINOCYSTIC ACID] the inhibition [13] was “Active”, the inhibition at 1 µM [6] was 7.2% and the Kd [14] was 24000 nM. The inhibition at 5 µM [8] was 77.7%, the inhibition at 10 µM [12] was 90% and the inhibition [15] was “Active”. The IC50 [9] was 1400 nM, the inhibition at 1 µM [10] was 27.5% and the Activity [16] was “inactive”. For the same compound, the inhibition [17] was “Active”, the inhibition at 5 µM [11] was 9% and the Activity [18] was “Dose-dependent effect”. For the same compound, the inhibition [19] was “Active” and the Activity [20] was “Active”.
